Measured values reported in ChEMBL document CHEMBL5649168, “Discovery of a selective catalytic p300/CBP inhibitor that targets lineage-specific tumours” (Nature, 2017).
One block for each molecule: values may come before it. Calls of active or inactive are those of the source. No cut-off for these calls is given here.

Experiments:
[1] = target: T1, Histone acetyltransferase p300 (Homo sapiens, UniProt Q09472); experiment: Inhibition of p300 HAT domain (unknown origin) using Biotin-C6-GRGKGGKGLGKGGAK as substrate pretreated with enzyme for 30 mins followed by incubation with substrate for 1 hr by radiometric scintillation proximity assay
[2] = target: T2, CREB-binding protein/Histone acetyltransferase p300 (Homo sapiens, UniProt Q09472+Q92793); conditions: 22Rv1, dose 0.3-3 mM
[3] = target: T1, Histone acetyltransferase p300; experiment: Binding affinity to recombinant human p300 HAT domain expressed in Escherichia coli BL21-CodonPlus(DE3)-RIL cells assessed as dissociation constant using CMLVELHTQSQDRF as substrate by surface plasmon resonance analysis
[4] = target: T2, CREB-binding protein/Histone acetyltransferase p300; experiment: Inhibition of p300/CBP in human PC-3 cells assessed as reduction in H3K27Ac level incubated for 3 hrs by Hoechst 33342 staining based high content microscopy analysis; assay type: cell-based
In short: (§1)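 PC-3 cells were plated overnight on collagen I-coated plates. They were treated with an 8-point half-log series from 10 µM, then fixed in 10% formaldehyde, permeabilized in 0.1% Triton X-100 and blocked in 1% BSA. Mean intensity was imaged over 15 fields per well; EC50 from sigmoidal fit.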

[5] = target: T2, CREB-binding protein/Histone acetyltransferase p300; experiment: Inhibition of p300/CBP in human PC-3 cells assessed as reduction in H3K9Ac level incubated for 3 hrs by Hoechst 33342 staining based high content microscopy analysis; assay type: cell-based; in short: as §1
[6] = target: T2, CREB-binding protein/Histone acetyltransferase p300; experiment: Inhibition of p300/CBP in human PC-3 cells assessed as reduction in H3K18Ac level incubated for 3 hrs by Hoechst 33342 staining based high content microscopy analysis; assay type: cell-based
[7] = target: T1, Histone acetyltransferase p300; experiment: (§2) Inhibition of N-terminal 6His-Flag tagged p300-BHC domain (1036 to 1822 residues) (unknown origin) expressed in Sf9 cells using the Bac-to-Bac baculovirus system under EDTA-free condition using biotinylated synthetic Histone-H4 peptide incubated for 30 mins followed by substrate addition and measured after 1hr by TR-FRET assay
In short: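 TR-FRET acetylation of biotinylated histone H4 peptide. Buffer: 100 mM HEPES pH 7.9, 100 mM KCl, 40 µg/mL BSA, 1 mM DTT, 0.01% Triton X-100. The EDTA-free run used protein purified without EDTA and buffer without EDTA. Enzyme at 0.6 nM was preincubated 30 min with compound (3-fold series, 50 µM to 0.00075 µM). Substrates were 2 µM peptide and 0.5 µM acetyl-CoA, 1 h at room temperature. Read by Eu-anti-acetyl-H4 / ULight-streptavidin; IC50 from sigmoidal fit.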

[8] = target: CREB-binding protein (Homo sapiens, UniProt Q92793); experiment: as §2, with “CBP-BHC” for “p300-BHC”, “(1072” for “(1036”, “1859” for “1822”
[9] = target: MAO-A (Homo sapiens, UniProt P21397); experiment: Inhibition of MAO-A (unknown origin) at 10 uM by radioligand binding assay relative to control
[10] = target: Ca2+ channel (L, dihydropyridine site) (Homo sapiens, UniProt O60840+Q01668+Q13698+Q13936); experiment: Inhibition of Ca2+ channel (L, dihydropyridine site) (unknown origin) at 10 uM by radioligand binding assay relative to control; assay type: protein assay
[11] = target: MAO-B (Homo sapiens, UniProt P27338); experiment: Inhibition of human recombinant MAO-B at 10 uM by radioligand binding assay relative to control
[12] = target: T2, CREB-binding protein/Histone acetyltransferase p300; experiment: Inhibition of p300/CBP in human 22Rv1 cells assessed as reduction in H3K27Ac level incubated for 24 hrs by Hoechst 33342 staining based high content microscopy analysis; assay type: cell-based
In short: (§3)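 Cells received an 8-point half-log dilution series from 10 µM. They were then fixed in 10% formaldehyde (10 min, RT), permeabilised with 0.1% Triton X-100 and blocked with 1% BSA for 1 h. Primary antibodies were applied overnight at 4 °C, followed by Alexa488 anti-rabbit, Alexa555 anti-mouse and Hoechst 33342 for 1 h. Fifteen fields per well were imaged and average mean intensity taken. EC50 came from a sigmoidal fit.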

[13] = target: T2, CREB-binding protein/Histone acetyltransferase p300; experiment: Inhibition of p300/CBP in human 22Rv1 cells assessed as reduction in H3K18Ac level incubated for 1 hr by Hoechst 33342 staining based high content microscopy analysis; assay type: cell-based; in short: as §3
[14] = target: T2, CREB-binding protein/Histone acetyltransferase p300; experiment: Inhibition of p300/CBP in human 22Rv1 cells assessed as reduction in H3K18Ac level incubated for 3 hrs by Hoechst 33342 staining based high content microscopy analysis; assay type: cell-based; in short: as §3
[15] = target: T2, CREB-binding protein/Histone acetyltransferase p300; experiment: Inhibition of p300/CBP in human 22Rv1 cells assessed as reduction in H3K18Ac level incubated for 24 hrs by Hoechst 33342 staining based high content microscopy analysis; assay type: cell-based; in short: as §3
[16] = target: T2, CREB-binding protein/Histone acetyltransferase p300; experiment: Inhibition of p300/CBP in human 22Rv1 cells assessed as reduction in H3K9Ac level incubated for 1 hr by Hoechst 33342 staining based high content microscopy analysis; assay type: cell-based; in short: as §3
[17] = target: T2, CREB-binding protein/Histone acetyltransferase p300; experiment: Inhibition of p300/CBP in human 22Rv1 cells assessed as reduction in H3K9Ac level incubated for 3 hrs by Hoechst 33342 staining based high content microscopy analysis; assay type: cell-based; in short: as §3
[18] = target: T2, CREB-binding protein/Histone acetyltransferase p300; experiment: Inhibition of p300/CBP in human 22Rv1 cells assessed as reduction in H3K9Ac level incubated for 24 hrs by Hoechst 33342 staining based high content microscopy analysis; assay type: cell-based; in short: as §3

T2 sequence (Q09472 whole entry, looked up, the tested form may be a part): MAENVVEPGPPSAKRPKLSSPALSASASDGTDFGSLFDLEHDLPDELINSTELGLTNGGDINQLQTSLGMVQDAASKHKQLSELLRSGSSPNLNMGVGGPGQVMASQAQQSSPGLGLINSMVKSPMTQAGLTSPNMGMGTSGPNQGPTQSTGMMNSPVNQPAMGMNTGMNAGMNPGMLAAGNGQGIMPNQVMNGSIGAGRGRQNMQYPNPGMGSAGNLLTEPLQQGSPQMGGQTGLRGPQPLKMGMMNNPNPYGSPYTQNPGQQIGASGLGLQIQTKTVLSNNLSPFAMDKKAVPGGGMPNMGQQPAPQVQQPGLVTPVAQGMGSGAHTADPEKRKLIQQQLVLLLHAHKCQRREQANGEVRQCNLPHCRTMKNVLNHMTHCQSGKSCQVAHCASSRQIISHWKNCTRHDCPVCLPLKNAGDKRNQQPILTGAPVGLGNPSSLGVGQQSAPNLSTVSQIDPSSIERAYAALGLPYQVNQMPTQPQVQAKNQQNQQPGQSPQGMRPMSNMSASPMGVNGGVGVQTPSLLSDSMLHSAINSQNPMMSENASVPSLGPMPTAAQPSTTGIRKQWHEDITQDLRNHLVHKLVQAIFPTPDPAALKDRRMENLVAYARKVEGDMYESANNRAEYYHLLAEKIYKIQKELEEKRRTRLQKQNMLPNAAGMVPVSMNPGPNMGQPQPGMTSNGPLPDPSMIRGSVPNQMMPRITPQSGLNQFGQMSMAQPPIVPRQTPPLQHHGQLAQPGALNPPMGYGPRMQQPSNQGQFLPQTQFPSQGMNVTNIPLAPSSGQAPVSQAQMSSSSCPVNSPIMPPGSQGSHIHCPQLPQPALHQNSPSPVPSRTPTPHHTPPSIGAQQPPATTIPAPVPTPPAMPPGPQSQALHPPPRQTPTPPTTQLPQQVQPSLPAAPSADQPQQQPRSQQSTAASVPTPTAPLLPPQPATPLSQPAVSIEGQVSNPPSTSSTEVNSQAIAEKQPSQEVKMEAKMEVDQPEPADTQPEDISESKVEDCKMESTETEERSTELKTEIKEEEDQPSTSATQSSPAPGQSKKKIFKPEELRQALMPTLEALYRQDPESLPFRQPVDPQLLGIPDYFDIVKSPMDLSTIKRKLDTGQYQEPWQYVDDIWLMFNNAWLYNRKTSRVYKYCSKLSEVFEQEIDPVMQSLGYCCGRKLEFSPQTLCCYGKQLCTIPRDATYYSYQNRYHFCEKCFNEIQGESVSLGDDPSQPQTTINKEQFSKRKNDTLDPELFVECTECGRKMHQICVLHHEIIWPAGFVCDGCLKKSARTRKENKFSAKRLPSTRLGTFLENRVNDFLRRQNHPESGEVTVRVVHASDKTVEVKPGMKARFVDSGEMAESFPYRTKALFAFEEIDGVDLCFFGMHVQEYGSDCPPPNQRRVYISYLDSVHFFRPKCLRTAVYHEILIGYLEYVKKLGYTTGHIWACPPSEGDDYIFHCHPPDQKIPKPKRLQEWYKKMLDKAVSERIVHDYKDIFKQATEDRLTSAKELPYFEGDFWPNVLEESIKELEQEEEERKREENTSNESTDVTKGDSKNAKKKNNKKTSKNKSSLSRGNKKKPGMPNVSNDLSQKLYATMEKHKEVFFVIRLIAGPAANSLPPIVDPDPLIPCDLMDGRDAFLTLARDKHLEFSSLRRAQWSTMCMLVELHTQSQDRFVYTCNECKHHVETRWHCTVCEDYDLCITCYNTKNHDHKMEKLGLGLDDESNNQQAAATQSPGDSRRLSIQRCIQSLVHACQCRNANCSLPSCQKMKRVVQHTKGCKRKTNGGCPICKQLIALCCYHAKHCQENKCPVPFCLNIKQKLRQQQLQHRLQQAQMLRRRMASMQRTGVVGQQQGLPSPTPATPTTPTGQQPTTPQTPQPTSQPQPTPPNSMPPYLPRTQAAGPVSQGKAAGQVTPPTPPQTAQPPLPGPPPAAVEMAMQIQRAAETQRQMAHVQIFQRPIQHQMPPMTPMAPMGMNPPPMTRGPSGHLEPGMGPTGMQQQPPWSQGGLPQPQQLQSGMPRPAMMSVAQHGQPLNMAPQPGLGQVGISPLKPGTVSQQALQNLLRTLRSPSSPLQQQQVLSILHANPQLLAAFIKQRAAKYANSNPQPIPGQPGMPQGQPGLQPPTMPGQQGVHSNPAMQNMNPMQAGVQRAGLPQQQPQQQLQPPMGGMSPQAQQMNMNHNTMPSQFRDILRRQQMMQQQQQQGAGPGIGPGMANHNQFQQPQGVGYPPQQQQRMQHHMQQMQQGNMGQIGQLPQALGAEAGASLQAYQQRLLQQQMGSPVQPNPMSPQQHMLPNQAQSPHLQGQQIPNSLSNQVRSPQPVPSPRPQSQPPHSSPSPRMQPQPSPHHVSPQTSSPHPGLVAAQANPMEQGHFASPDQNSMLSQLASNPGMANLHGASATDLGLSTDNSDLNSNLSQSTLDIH
T2 sequence (Q92793 whole entry, looked up, the tested form may be a part): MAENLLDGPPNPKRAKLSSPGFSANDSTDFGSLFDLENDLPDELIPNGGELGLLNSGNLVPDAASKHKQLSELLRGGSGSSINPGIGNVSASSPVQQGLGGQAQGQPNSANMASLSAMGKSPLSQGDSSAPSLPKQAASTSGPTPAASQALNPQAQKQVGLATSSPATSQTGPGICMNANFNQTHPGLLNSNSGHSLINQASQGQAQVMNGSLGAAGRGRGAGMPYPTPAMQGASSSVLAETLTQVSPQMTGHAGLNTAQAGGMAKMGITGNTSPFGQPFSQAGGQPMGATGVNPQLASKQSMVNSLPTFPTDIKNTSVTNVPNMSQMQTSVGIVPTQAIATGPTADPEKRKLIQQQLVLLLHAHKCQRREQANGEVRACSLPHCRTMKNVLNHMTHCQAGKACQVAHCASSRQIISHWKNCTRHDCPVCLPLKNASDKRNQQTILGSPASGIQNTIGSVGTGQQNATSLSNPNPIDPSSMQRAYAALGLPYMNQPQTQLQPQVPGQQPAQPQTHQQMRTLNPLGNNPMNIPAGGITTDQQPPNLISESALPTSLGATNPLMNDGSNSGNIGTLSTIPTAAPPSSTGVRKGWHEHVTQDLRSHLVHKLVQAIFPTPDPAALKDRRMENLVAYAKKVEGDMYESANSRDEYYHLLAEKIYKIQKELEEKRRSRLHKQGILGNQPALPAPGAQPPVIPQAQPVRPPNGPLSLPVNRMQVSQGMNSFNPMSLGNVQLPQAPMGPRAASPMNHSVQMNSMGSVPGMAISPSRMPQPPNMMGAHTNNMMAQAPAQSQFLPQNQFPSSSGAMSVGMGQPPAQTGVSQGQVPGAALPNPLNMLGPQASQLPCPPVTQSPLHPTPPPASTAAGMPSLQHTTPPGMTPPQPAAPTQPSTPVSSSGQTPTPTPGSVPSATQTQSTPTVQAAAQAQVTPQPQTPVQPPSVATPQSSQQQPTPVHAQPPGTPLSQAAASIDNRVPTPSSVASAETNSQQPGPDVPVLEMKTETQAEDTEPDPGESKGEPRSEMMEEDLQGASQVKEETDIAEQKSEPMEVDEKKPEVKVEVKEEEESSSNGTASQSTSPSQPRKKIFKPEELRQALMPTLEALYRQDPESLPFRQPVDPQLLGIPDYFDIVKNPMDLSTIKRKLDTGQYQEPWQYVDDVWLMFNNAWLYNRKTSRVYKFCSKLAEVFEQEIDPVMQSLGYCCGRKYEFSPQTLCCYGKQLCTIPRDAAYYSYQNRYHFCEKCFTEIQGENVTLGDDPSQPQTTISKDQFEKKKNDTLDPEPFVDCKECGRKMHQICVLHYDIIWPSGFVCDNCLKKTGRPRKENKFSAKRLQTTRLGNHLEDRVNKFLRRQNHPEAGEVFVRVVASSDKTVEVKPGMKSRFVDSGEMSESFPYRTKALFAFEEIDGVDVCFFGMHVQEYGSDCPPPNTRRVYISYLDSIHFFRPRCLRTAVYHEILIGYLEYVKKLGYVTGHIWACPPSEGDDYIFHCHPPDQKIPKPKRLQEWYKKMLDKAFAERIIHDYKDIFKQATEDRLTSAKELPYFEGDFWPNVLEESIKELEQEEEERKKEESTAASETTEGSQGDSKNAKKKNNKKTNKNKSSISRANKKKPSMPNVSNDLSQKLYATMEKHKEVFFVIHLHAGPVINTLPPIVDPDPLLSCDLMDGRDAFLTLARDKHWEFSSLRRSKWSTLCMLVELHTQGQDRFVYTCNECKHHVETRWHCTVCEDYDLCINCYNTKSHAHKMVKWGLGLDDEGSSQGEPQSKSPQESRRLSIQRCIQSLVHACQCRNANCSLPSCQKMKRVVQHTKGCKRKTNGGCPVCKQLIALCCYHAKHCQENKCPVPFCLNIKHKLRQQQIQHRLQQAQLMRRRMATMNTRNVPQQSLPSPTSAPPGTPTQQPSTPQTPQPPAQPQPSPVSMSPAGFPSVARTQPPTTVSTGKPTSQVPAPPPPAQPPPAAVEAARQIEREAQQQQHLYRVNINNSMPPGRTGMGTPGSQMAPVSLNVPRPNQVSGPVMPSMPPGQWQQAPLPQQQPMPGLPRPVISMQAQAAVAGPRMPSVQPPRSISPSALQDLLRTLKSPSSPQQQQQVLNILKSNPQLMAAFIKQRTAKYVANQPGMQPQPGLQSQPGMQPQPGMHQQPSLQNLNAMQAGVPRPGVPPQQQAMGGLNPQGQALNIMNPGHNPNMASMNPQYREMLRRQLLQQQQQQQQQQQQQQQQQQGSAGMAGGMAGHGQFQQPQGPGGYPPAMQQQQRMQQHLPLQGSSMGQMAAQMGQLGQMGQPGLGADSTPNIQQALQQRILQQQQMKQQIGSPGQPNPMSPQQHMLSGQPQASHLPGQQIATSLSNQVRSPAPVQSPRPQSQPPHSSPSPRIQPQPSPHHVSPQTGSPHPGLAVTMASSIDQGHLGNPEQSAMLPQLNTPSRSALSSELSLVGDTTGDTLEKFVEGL
T1 sequence (Q09472 whole entry, the tested form may be a part): as the sequence (Q09472 whole entry, looked up, the tested form may be a part) above
Sequence of CREB-binding protein (Q92793 whole entry): as the sequence (Q92793 whole entry, looked up, the tested form may be a part) above

Compound: C=C(C)[C@H](CC=C(C)C)C[C@]12C[C@H](CC=C(C)C)C(C)(C)[C@](CC=C(C)C)(C(=O)C(C(=O)c3ccc(O)c(O)c3)=C1O)C2=O
IC50 [1]: 5 µM

Compound: CC(C1CC1)N(Cc1ccccc1)C(=O)CN1C(=O)NC(Cc2c[nH]c3ccccc23)C1=O (stereo not drawn)
IC50 [1]: 5.1 µM

More lines, now with the values ahead:

IC50 [1]: 11.5 µM
Compound: NS(=O)(=O)c1ccc(NC(=O)CN2C(=O)SC(=C3CCCCC3)C2=O)cc1

inhibition [2]: inactive
Compound: CNC(=O)c1ccc(N2C(=S)N(c3ccc(C#N)c(C(F)(F)F)c3)C(=O)C2(C)C)cc1F

Kd [3]: 20 µM | IC50 [1]: > 50 µM | EC50 [4]: > 10 µM | inhibition [4]: inactive | EC50 [5]: > 10 µM | inhibition [5]: inactive | EC50 [6]: > 10 µM | IC50 [7]: > 10 µM | IC50 [8]: 9.03 µM | inhibition at 10 µM [9]: 7% | inhibition at 10 µM [10]: -3% | inhibition at 10 µM [11]: 0% | INH [12]: > 10 µM | INH [13]: > 10 µM | INH [14]: > 10 µM | INH [15]: > 10 µM | INH [16]: > 10 µM | INH [17]: > 10 µM | INH [18]: > 10 µM
Compound: CNC(=O)Nc1ccc2c(c1)[C@@]1(CC2)OC(=O)N(CC(=O)N(Cc2ccc(F)cc2)[C@@H](C)C(F)(F)F)C1=O [A-486]
